High-throughput results: PubChem BioAssay, several laboratories
This is a sample that favours compounds with a hit; in the whole collection about 1.6% have one here.
TLR4 MyD88 comp: inhibitors of TLR4-MyD88 association in cells, primary screen, cell-based, HeLa CL3-4, BLA complementation, FRET ratio | Toll-like receptor 4 (Homo sapiens) + Myeloid differentiation primary response protein … | HeLa CL3-4 TLR4/MyD88 BLA complementation | inhibition, % at 8.4 µM | 0.18% of 200,000 active; in the data active = inhibition above about 25%
TLR9-MyD88 inh: inhibitors of TLR9-MyD88 association in cells, primary screen, cell-based, CHO, BLA complementation, fluorescence | Toll-like receptor 9 (Homo sapiens) + Myeloid differentiation primary response protein … | CCF4 FRET ratio | inhibition, % at 4.98 µM | 0.21% of 340,000 active | AID 504734, 2011;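 active = inhibition above the mean over all tested compounds plus 3 SD, cut at about 21% in these data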
SR-BI HDL uptake: inhibitors of SR-BI mediated HDL lipid uptake, primary screen, ldlA[mSR-BI] cells, fluorescence, single point; inhibition, % at 12.5 µM; ldlA[mSR-BI] CHO cells, DiI-HDL uptake fluorescence, 3 h; AID 488896, 2010; Scavenger receptor class B member 1 (Mus musculus), Q61009; 0.96% of 320,000 active;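 active = mean replicate inhibition of at least 70% and a set share of replicates each scoring 70 or more; inconclusive = meets just one of the two criteria; inactive = fails both criteria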
Target sequence (Q61009 whole entry, looked up): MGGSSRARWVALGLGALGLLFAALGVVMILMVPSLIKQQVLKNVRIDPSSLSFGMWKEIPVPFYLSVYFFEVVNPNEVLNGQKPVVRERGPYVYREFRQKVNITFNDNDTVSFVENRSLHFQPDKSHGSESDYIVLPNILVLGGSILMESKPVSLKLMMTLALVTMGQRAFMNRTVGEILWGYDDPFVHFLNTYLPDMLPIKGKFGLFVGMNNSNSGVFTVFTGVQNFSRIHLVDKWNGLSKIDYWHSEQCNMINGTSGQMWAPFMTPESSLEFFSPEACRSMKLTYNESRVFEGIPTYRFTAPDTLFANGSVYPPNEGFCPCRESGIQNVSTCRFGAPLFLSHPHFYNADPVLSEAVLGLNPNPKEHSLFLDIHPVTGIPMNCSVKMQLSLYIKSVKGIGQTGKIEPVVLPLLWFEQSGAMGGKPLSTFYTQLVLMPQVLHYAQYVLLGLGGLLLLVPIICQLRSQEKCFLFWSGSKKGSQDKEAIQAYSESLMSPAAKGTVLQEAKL
Hep lipid drop: inhibitors of hepatocyte lipid droplet formation, primary screen, imaging, high-throughput imaging, BODIPY stain. AML12 mouse hepatocytes, oleate lipid droplets. inhibition, % at 6.5 µM. 0.4% of 240,000 active;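 active = lipid droplet intensity inhibited by at least 50%, with more than 500 cells counted; inconclusive = wells with under 300 cells, treated as cytotoxic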
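Material – AML12 mouse liver cells · Also added – oleate loading, 100 µM · Compound dosing – 6.5 µM single-point dosing · Times – overnight treatment with compound plus oleate · Measured by – fluorescence imaging, 20x objective, two fields per well · Read-out – percent inhibition of filter-corrected integrated lipid droplet intensity per well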
NOD2-RIPK2 inh: NOD2-RIPK2 binding disruptors in cells, primary screen, fluorescence, CHO cells, BLA complementation | Receptor-interacting serine/threonine-protein kinase 2 (Homo sapiens), O43353 | CCF4 ratio | inhibition, % at 4.98 µM | 0.38% of 360,000 active | AID 624267, 2012; in the data active = inhibition above about 21%
SR-BI uptake up: activators of SR-BI mediated DiI-HDL uptake, primary screen, ldlA[mSR-BI] CHO cells, DiI fluorescence. 3 h; 100 = double the neutral-control signal. activation, % at 12.5 µM. 0.096% of 320,000 active. AID 504775, 2011;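 active = mean replicate activation of at least 60% and every replicate at or above 60%; inconclusive = mean or all-replicate condition met, but not both; inactive = mean below 60% and not all replicates reaching 60%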
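Assay system: CHO ldlA[mSR-BI] cells, LDL receptor-null, SR-BI overexpressing; medium: Ham's F12 with 0.5% BSA, HEPES 25 mM, pH 7.4; also added: DiI-HDL 10 µg/mL; timing: 3 h uptake period with compound, 37 °C; signal: DiI fluorescence, bottom read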
DiI quench: DiI fluorescence quenching in cell-free counter-screen. shares compounds with SR-BI HDL uptake. cell-free DiI-HDL fluorescence quenching, 30 min. AC50, µM (titrated, usually from 35 µM). 20% of 470 active. AID 540326;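 active = quenching, a falling signal, with AC50 below a set limit tied to the top valid dose, actives reach about 32 µM in these data; inconclusive = no clear call, values can overlap the other calls; inactive = rising signal, and the rest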
Hits are given with their value; - = inactive; ? = inconclusive; . = not tested or not shown.

SMILES	TLR4 MyD88 comp	TLR9-MyD88 inh	SR-BI HDL uptake	Hep lipid drop	NOD2-RIPK2 inh	SR-BI uptake up	DiI quench
CCCN1C(=O)/C(=C/c2ccc(C)s2)SC1=Nc1ccc(OC)cc1	-	-	-	.	-	.	.
CCCCC(c1nnnn1CC1CCCO1)N1CCN(c2cc(Cl)ccc2C)CC1 (stereo unspecified)	-	-	81.6	.	-	-	-
COc1cc2c(cc1OC)-c1cc(OCc3ccccc3Cl)nc(=O)n1CC2	-	-	78.1	.	-	-	-
CCOP(=O)(Nc1cccc2oc(=O)c3ccccc3c12)OCC	.	-	-	.	-	-	.
O=C1CSC(c2cn(-c3ccccc3)nc2-c2cccs2)N1CC1CCCO1 (stereo unspecified)	-	-	-	-	-	-	.
Cc1c(C(=O)OCc2ccccc2)[nH]c2c1C(=O)CC(c1ccco1)C2 (stereo unspecified)	-	-	84.4	?	-	-	-
CCOC(=O)C1CCN(CC(O)COCc2ccc3c(c2)OCO3)CC1 (stereo unspecified)	-	-	-	-	-	-	.
CCn1nc(C)c(CN2CCc3c([nH]c4ccccc34)C2c2ccc(F)c(OC)c2)c1C (stereo unspecified)	-	-	82	-	-	-	-
O=C(Nc1cccc(-c2csc(Nc3ccc(Cl)cc3)n2)c1)c1cccc(C(F)(F)F)c1	.	-	109.8	-	-	-	2.1µM
COc1ccc(OC)c(Nc2nc(-c3cccc([N+](=O)[O-])c3)nc3ccccc23)c1	-	-	-	.	-	-	.
Cc1cc(CNC(=O)C2CCC(=O)N(CCc3cccc(F)c3)C2)on1 (stereo unspecified)	.	-	-	-	-	-	.
CC1C(=O)C(C)C(c2ccc(Br)cc2)NC1c1ccc(Br)cc1 (stereo unspecified)	.	-	-	.	-	-	.
COc1ccc(C2c3[nH]c4ccccc4c3CCN2C(=O)c2ccc(=O)n(C)n2)c(F)c1 (stereo unspecified)	-	-	-	-	-	-	.
COc1ccc(NC(=O)N2CCC(C(=O)c3ccc(F)cc3)CC2)cc1	-	-	-	.	-	-	.
COc1ccc(-c2nnn(CC(=O)N(C3CCCCC3)C(C)C(=O)NC3CCCC3)n2)cc1OC (stereo unspecified)	-	-	86	.	-	-	-
Cc1ccc(C2C(C#N)=C(N)Oc3c2sc2ccccc32)o1 (stereo unspecified)	-	.	.	.	.	.	.
O=C(CSc1cn(CCNC(=O)c2cccs2)c2ccccc12)NCC1CCCO1 (stereo unspecified)	-	-	-	-	-	-	-
CNC(=O)c1ccc(Nc2nnc(-c3ccc(O)cc3)c3ccccc23)cc1	.	-	99.1	-	-	-	-
CC(=O)N1N=C(c2ccc(Cl)cc2)CC1c1ccc([N+](=O)[O-])cc1 (stereo unspecified)	.	-	-	-	-	-	.
CC(=O)Nc1ccc(S(=O)(=O)Oc2ccc(/C=C3\SC(N)=NC3=O)cc2)cc1	-	-	-	-	-	-	.
CCCC(=O)Nc1nc(C(=O)OCC)cs1	-	-	-	.	-	-	.
C=CCOC(=O)c1[nH]c2c(c1C)C(=O)CC(c1cc(OC)c(OC)c(OC)c1)C2 (stereo unspecified)	-	-	72.4	-	-	-	-
COc1ccc(CCNC(=O)Cn2nnc(C(=O)Nc3ccc(Br)cc3)c2N)cc1OC	.	-	-	-	-	-	.
Cc1cc2nc3c(=O)n(CCc4ccccc4)c(=O)[nH]c3nc2cc1N	.	-	-	-	-	-	.
